According to ChEMBL document CHEMBL1909630, “Azaxanthene based selective glucocorticoid receptor modulators: design, synthesis, and pharmacological evaluation of (S)-4-(5-(1-((1,3,4-thiadiazol-2-yl)amino)-2-methyl-1-oxopropan-2-yl)-5H-chromeno[2,3-b]pyridin-2-yl)-2-fluoro-N,N-dimethylbenzamide (BMS-776532) and its methylene homologue …” (J Med Chem, 2011):

Columns and labels:
Glucocorticoid receptor [1] = biological target: T1, Glucocorticoid receptor (Homo sapiens, UniProt P04150); test: Displacement of GS-red from glucocorticoid receptor by fluorescence polarization assay
T1 sequence (P04150 whole entry): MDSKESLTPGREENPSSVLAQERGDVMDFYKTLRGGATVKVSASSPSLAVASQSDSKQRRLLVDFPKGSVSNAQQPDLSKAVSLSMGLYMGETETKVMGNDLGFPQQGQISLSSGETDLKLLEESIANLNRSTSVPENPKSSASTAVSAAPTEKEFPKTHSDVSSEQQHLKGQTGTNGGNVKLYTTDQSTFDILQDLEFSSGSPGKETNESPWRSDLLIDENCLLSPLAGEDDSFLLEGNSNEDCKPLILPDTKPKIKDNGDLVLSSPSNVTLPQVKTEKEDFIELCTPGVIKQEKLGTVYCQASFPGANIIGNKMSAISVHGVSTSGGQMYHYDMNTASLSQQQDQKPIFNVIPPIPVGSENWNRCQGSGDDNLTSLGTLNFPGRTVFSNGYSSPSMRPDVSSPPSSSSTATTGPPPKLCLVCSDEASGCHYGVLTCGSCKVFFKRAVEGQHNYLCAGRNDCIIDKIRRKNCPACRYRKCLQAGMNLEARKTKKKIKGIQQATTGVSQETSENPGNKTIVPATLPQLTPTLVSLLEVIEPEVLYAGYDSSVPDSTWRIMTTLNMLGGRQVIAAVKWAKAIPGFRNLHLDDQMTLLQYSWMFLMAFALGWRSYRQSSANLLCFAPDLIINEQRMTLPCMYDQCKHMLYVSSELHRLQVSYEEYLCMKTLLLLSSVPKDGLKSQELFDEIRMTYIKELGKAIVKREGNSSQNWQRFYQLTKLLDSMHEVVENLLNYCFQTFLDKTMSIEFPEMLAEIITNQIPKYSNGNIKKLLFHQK

Progesterone receptor = biological target: T2, Progesterone receptor (Homo sapiens, UniProt P06401); test: Displacement of fluorescently labeled ligand from progesterone receptor by fluorescence polarization assay
T2 sequence (P06401 whole entry): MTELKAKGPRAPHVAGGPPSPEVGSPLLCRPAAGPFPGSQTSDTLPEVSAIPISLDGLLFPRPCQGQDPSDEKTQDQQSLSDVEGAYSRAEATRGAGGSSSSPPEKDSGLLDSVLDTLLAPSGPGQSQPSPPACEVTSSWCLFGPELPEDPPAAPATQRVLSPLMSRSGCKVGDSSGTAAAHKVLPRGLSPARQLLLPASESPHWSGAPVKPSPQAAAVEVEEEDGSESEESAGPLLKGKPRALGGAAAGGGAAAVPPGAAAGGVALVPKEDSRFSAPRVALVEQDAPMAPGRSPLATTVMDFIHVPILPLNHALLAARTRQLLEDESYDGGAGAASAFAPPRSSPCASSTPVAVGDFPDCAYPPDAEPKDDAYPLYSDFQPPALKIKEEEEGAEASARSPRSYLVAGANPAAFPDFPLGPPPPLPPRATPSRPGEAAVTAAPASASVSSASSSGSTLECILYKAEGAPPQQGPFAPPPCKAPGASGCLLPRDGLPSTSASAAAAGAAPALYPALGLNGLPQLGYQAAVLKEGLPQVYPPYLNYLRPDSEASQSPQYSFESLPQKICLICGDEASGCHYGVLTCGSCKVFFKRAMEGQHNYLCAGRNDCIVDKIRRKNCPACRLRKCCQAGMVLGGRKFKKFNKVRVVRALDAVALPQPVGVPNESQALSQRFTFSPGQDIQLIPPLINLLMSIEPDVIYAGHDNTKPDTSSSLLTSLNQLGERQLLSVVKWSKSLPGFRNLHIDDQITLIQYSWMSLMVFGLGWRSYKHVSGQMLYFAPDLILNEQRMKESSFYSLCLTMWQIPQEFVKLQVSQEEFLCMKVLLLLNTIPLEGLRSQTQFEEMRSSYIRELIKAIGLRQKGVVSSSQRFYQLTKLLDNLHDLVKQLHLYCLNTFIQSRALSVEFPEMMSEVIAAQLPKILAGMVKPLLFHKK

Androgen receptor = biological target: T3, Androgen receptor (Homo sapiens, UniProt P10275); test: Displacement of fluorescently labeled ligand from androgen receptor by fluorescence polarization assay
T3 sequence (P10275 whole entry): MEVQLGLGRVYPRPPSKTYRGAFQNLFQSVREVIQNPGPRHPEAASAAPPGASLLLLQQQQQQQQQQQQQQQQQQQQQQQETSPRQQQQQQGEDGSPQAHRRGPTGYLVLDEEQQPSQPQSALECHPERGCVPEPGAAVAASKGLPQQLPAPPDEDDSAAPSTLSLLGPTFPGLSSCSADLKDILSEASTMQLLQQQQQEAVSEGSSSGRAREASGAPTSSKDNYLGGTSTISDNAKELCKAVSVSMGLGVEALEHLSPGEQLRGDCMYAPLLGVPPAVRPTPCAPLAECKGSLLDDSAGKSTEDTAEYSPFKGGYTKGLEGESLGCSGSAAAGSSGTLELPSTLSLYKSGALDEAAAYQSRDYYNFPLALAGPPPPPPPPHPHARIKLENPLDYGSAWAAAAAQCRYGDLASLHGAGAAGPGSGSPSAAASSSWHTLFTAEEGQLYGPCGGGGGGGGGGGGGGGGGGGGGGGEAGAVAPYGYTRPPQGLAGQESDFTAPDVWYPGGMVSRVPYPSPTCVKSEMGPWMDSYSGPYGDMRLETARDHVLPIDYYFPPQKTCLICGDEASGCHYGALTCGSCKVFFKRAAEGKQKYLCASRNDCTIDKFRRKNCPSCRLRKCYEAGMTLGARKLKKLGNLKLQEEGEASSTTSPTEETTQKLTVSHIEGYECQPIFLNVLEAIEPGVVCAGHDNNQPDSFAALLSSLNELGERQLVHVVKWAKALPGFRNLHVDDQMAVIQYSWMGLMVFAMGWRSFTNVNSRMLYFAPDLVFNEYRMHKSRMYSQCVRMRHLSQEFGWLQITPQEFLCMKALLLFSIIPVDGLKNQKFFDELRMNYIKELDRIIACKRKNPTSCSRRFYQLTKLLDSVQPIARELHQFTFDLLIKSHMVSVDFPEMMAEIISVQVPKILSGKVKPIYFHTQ
Procedure, shortened: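 Binding was measured by fluorescence polarization competition between compound and a fluorescent ligand for full-length receptor or ligand-binding domain. Values are means of at least two experiments.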

Glucocorticoid receptor [2] = biological target: T1, Glucocorticoid receptor; test: Transrepression activity at glucocorticoid receptor alpha in phorbol myristate acetate-stimulated human A549 cells assessed as inhibition of AP1 response element by luciferase reporter gene assay; format: cell-based
Glucocorticoid receptor [3] = biological target: T1, Glucocorticoid receptor; test: Transrepression activity at glucocorticoid receptor alpha in IL-1beta-stimulated human A549 cells assessed as inhibition of NFkappaB-dependent E-selectin transcription by luciferase reporter gene assay; format: cell-based
Glucocorticoid receptor [4] = biological target: T1, Glucocorticoid receptor; test: Transactivation activity at GR-alpha in human NP1 Hela cells assessed as induction of GAL4-DBD after 20 hrs by luciferase reporter gene assay; format: cell-based
Glucocorticoid receptor [5] = biological target: T1, Glucocorticoid receptor; test: Transactivation activity at glucocorticoid receptor alpha human 13D3/Huh7 cells assessed as induction of TAT activity after 4 hrs by spectrophotometry; format: cell-based, Huh-7
Glucocorticoid receptor [6] = biological target: T1, Glucocorticoid receptor; test: Transactivation activity at GR-alpha in human NP1 Hela cells assessed as inhibition of GAL4-DBD after 20 hrs by luciferase reporter gene assay; format: cell-based

| Ki (Glucocorticoid receptor [1]) | Ki (Progesterone receptor) | Ki (Androgen receptor) | EC50 (Glucocorticoid receptor [2]) | EC50 (Glucocorticoid receptor [3]) | EC50 (Glucocorticoid receptor [4]) | EC50 (Glucocorticoid receptor [5]) | EC50 (Glucocorticoid receptor [6]) | SMILES |
| --- | --- | --- | --- | --- | --- | --- | --- | --- |
| 0.0024 µM | 0.285 µM | > 5 µM | 0.0151 µM | 0.0297 µM | 0.126 µM | 0.823 µM | 0.036 µM | CCCc1ccc(-c2ccc3c(n2)Oc2ccccc2[C@H]3C(C)(C)C(=O)Nc2nncs2)cc1 |
| 0.0016 µM | 0.31 µM |  | 0.0181 µM |  | 0.135 µM | 0.107 µM | 0.077 µM | CC(C)Oc1ccc(-c2ccc3c(n2)Oc2ccccc2[C@H]3C(C)(C)C(=O)Nc2nncs2)cc1 |
